Data from ChEMBL document CHEMBL4689842, “EUbOPEN Chemogenomics Library wave 1” (2021).

System: Fibroblast
Assay: Multiplex assay against human fibroblast
Type: toxicity, cell-based
Method in brief: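 Live cells carried four stains from seeding: Hoechst33342, BioTracker Green Microtubule Cytoskeleton Dye, MitoTracker Red and Annexin V Alexa Fluor 680. They were imaged on a CQ1 microscope at 37°C and 5% CO2 after compound addition. Using CellPathfinder machine-learning gating, cells were split into Hoechst high-intensity objects or normal cells, normal cells into healthy, pyknosed or fragmented nuclei, and pyknosed cells into mitotic or apoptotic; tubulin, mitochondrial-mass and membrane-permeability phenotypes are per cents of healthy-nucleus cells.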

[1] = 12 h, 1 µM, compound concentration 1 uM, replicate 1
[2] = 12 h, 1 µM, compound concentration 1 uM, replicate 2
[3] = 12 h, 10 µM, compound concentration 10 uM, replicate 1
[4] = 12 h, 10 µM, compound concentration 10 uM, replicate 2
[5] = 24 h, 1 µM, compound concentration 1 uM, replicate 1
[6] = 24 h, 1 µM, compound concentration 1 uM, replicate 2
[7] = 24 h, 10 µM, compound concentration 10 uM, replicate 1
[8] = 24 h, 10 µM, compound concentration 10 uM, replicate 2
[9] = 48 h, 1 µM, compound concentration 1 uM, replicate 1
[10] = 48 h, 1 µM, compound concentration 1 uM, replicate 2
[11] = 48 h, 10 µM, compound concentration 10 uM, replicate 1
[12] = 48 h, 10 µM, compound concentration 10 uM, replicate 2

## CC(C)(C)NC[C@H](O)COc1nsnc1N1CCOCC1 [TIMOLOL]
[1]
  Population Apoptotic (%): 71%
  Population Fragmented Nuclei (%): 22%
  Population Healthy Nuclei (%): 51%
  Population Hoechst High Intensity Objects (%): 14%
  Population Membrane Permeable-Phenotype (%): 14%
  Population Mitochondria Different-Phenotype (%): 1%
  Population Mitotic Cells (%): 28%
  Population Normal (%): 85%
  Population Pyknosed Nuclei (%): 25%
  Population Tubulin-Different-Phenotype (%): 25%
[2]
  Population Apoptotic (%): 100%
  Population Fragmented Nuclei (%): 5%
  Population Healthy Nuclei (%): 88%
  Population Hoechst High Intensity Objects (%): 8%
  Population Membrane Permeable-Phenotype (%): 8%
  Population Mitochondria Different-Phenotype (%): 11%
  Population Mitotic Cells (%): 0%
  Population Normal (%): 92%
  Population Pyknosed Nuclei (%): 5%
  Population Tubulin-Different-Phenotype (%): 18%
[3]
  Population Apoptotic (%): 60%
  Population Fragmented Nuclei (%): 28%
  Population Healthy Nuclei (%): 40%
  Population Hoechst High Intensity Objects (%): 14%
  Population Membrane Permeable-Phenotype (%): 33%
  Population Mitochondria Different-Phenotype (%): 0%
  Population Mitotic Cells (%): 39%
  Population Normal (%): 85%
  Population Pyknosed Nuclei (%): 31%
  Population Tubulin-Different-Phenotype (%): 47%
  Total Cell Count: 105
[4]
  Population Apoptotic (%): 33%
  Population Fragmented Nuclei (%): 8%
  Population Healthy Nuclei (%): 79%
  Population Hoechst High Intensity Objects (%): 3%
  Population Membrane Permeable-Phenotype (%): 4%
  Population Mitochondria Different-Phenotype (%): 7%
  Population Mitotic Cells (%): 66%
  Population Normal (%): 96%
  Population Pyknosed Nuclei (%): 11%
  Population Tubulin-Different-Phenotype (%): 4%
[5]
  Population Apoptotic (%): 60%
  Population Fragmented Nuclei (%): 19%
  Population Healthy Nuclei (%): 53%
  Population Hoechst High Intensity Objects (%): 12%
  Population Membrane Permeable-Phenotype (%): 26%
  Population Mitochondria Different-Phenotype (%): 0%
  Population Mitotic Cells (%): 39%
  Population Normal (%): 87%
  Population Pyknosed Nuclei (%): 27%
  Population Tubulin-Different-Phenotype (%): 30%
[6]
  Population Apoptotic (%): 50%
  Population Fragmented Nuclei (%): 11%
  Population Healthy Nuclei (%): 81%
  Population Hoechst High Intensity Objects (%): 5%
  Population Membrane Permeable-Phenotype (%): 2%
  Population Mitochondria Different-Phenotype (%): 18%
  Population Mitotic Cells (%): 50%
  Population Normal (%): 94%
  Population Pyknosed Nuclei (%): 6%
  Population Tubulin-Different-Phenotype (%): 21%
[7]
  Population Apoptotic (%): 65%
  Population Fragmented Nuclei (%): 22%
  Population Healthy Nuclei (%): 49%
  Population Hoechst High Intensity Objects (%): 16%
  Population Membrane Permeable-Phenotype (%): 58%
  Population Mitochondria Different-Phenotype (%): 2%
  Population Mitotic Cells (%): 34%
  Population Normal (%): 83%
  Population Pyknosed Nuclei (%): 27%
  Population Tubulin-Different-Phenotype (%): 58%
  Total Cell Count: 99
[8]
  Population Apoptotic (%): 41%
  Population Fragmented Nuclei (%): 7%
  Population Healthy Nuclei (%): 81%
  Population Hoechst High Intensity Objects (%): 2%
  Population Membrane Permeable-Phenotype (%): 3%
  Population Mitochondria Different-Phenotype (%): 5%
  Population Mitotic Cells (%): 58%
  Population Normal (%): 97%
  Population Pyknosed Nuclei (%): 11%
  Population Tubulin-Different-Phenotype (%): 4%
[9]
  Population Apoptotic (%): 64%
  Population Fragmented Nuclei (%): 29%
  Population Healthy Nuclei (%): 53%
  Population Hoechst High Intensity Objects (%): 10%
  Population Membrane Permeable-Phenotype (%): 22%
  Population Mitochondria Different-Phenotype (%): 2%
  Population Mitotic Cells (%): 35%
  Population Normal (%): 89%
  Population Pyknosed Nuclei (%): 16%
  Population Tubulin-Different-Phenotype (%): 34%
[10]
  Population Apoptotic (%): 33%
  Population Fragmented Nuclei (%): 12%
  Population Healthy Nuclei (%): 84%
  Population Hoechst High Intensity Objects (%): 15%
  Population Membrane Permeable-Phenotype (%): 14%
  Population Mitochondria Different-Phenotype (%): 1%
  Population Mitotic Cells (%): 66%
  Population Normal (%): 84%
  Population Pyknosed Nuclei (%): 3%
  Population Tubulin-Different-Phenotype (%): 23%
  Total Cell Count: 106
[11]
  Population Apoptotic (%): 47%
  Population Fragmented Nuclei (%): 34%
  Population Healthy Nuclei (%): 45%
  Population Hoechst High Intensity Objects (%): 16%
  Population Membrane Permeable-Phenotype (%): 51%
  Population Mitochondria Different-Phenotype (%): 0%
  Population Mitotic Cells (%): 52%
  Population Normal (%): 83%
  Population Pyknosed Nuclei (%): 19%
  Population Tubulin-Different-Phenotype (%): 42%
  Total Cell Count: 118
[12]
  Population Apoptotic (%): 33%
  Population Fragmented Nuclei (%): 16%
  Population Healthy Nuclei (%): 77%
  Population Hoechst High Intensity Objects (%): 9%
  Population Membrane Permeable-Phenotype (%): 8%
  Population Mitochondria Different-Phenotype (%): 2%
  Population Mitotic Cells (%): 66%
  Population Normal (%): 90%
  Population Pyknosed Nuclei (%): 5%
  Population Tubulin-Different-Phenotype (%): 29%
